From PubChem BioAssay
M4 ag – human M4 muscarinic receptor agonists, primary screen, CHO-K1 cells, Fluo-8 calcium fluorescence; CHO-K1 hM4/Gqi5; vehicle 0%, full acetylcholine response 100%; 0.14% of 360,000 active; Muscarinic acetylcholine receptor M4 (Homo sapiens), P08173; activation, % at 3 µM;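 active = activation above the run mean over all test wells plus 3 SD, cut at about 32% in these data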;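 note: peak over basal fluorescence ratio per well then scaled between controls; 0% = DMSO wells and 100% = acetylcholine at EC100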
M4 PAM – human M4 muscarinic receptor positive allosteric modulators, primary screen, CHO-K1 cells, Fluo-8 calcium fluorescence | Muscarinic acetylcholine receptor M4 (Homo sapiens), P08173 | CHO-K1 hM4/Gqi5, ACh EC20; 0% = ACh EC20, 100% = maximal ACh | activation, % at 3 µM | 0.4% of 360,000 active | AID 624126, 2012;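 active = activation above its plate's cutoff, the mean activation of sample wells plus 3 SD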
M5 antag – human M5 muscarinic receptor antagonists, primary screen, CHO cells, Fluo-8 calcium fluorescence; Muscarinic acetylcholine receptor M5 (Homo sapiens), P08912; CHO-hM5 cells, ACh EC80; inhibition, % at 3 µM; 0.59% of 360,000 active; AID 624040, 2012;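 active = inhibition above a per-plate cutoff, the mean of that plate's test compounds plus 3 SD, cut at about 27% in these data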;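 note: 0% = acetylcholine EC80 with DMSO and 100% = DMSO without agonist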
Target sequence (P08912 whole entry, looked up): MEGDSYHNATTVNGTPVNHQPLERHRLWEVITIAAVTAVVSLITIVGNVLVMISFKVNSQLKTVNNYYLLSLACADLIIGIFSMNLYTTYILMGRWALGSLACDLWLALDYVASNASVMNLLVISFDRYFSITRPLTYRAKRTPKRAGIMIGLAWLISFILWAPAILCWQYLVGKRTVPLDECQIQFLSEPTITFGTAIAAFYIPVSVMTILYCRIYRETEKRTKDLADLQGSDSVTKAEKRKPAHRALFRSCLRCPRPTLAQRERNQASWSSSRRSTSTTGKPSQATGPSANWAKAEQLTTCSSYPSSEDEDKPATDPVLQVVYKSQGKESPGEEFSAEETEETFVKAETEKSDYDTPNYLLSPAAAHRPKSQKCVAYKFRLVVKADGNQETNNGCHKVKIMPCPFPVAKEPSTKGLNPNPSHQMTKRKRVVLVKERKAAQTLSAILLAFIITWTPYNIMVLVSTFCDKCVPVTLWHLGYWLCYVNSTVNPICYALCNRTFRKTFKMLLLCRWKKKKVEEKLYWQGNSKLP
M5 ag – human M5 muscarinic receptor agonists, primary screen, CHO-K1 cells, Fluo-8 calcium fluorescence. Muscarinic acetylcholine receptor M5 (Homo sapiens), P08912. activation, % at 3 µM. CHO-K1 hM5 cells; 0% DMSO wells, 100% maximal acetylcholine response. 0.19% of 360,000 active;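 active = activation above the run's mean over test compounds plus 3 SD, cut at about 23% in these data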;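 note: signal is peak over basal fluorescence ratio across the kinetic read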
M5 PAM – human M5 muscarinic receptor positive allosteric modulators, primary screen, CHO-K1 cells, Fluo-8 calcium fluorescence; Muscarinic acetylcholine receptor M5 (Homo sapiens), P08912; CHO-K1 hM5, ACh EC20 PAM; 0% = ACh EC20, 100% = ACh EC100; activation, % at 3 µM; 0.3% of 360,000 active; AID 624038, 2012;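 active = activation above the run cutoff, the mean activation of all test compounds plus 3 SD, cut at about 18% in these data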
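System – CHO-K1 hM5 cells · Compound – 3 µM, single dose · Incubation – compound preincubation 140 s before EC20 acetylcholine addition · Technique – Fluo-8 calcium fluorescence · Measure – Max/basal fluorescence ratio as % of EC20–EC100 ACh window · Benchmarks – low control EC20 acetylcholine (0%), high control EC100 acetylcholine (100%) · Replication – singlicate, one well per test compound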
M4 antag – human M4 muscarinic receptor antagonists, primary screen, CHO cells, Fluo-8 calcium fluorescence | 0.73% of 360,000 active | inhibition, % at 3 µM | CHO-hM4 cells, ACh EC80;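 active = inhibition above its plate's cutoff, the mean inhibition of sample wells plus 3 SD, cut at about 27% in these data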;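 note: 0% = acetylcholine EC80 with DMSO and 100% = DMSO without agonist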
* marks the source's active call; other numbers are inactive results. The list is not random: actives were taken first. Their share in the collection is about 1.9%.

SMILES | M4 ag | M4 PAM | M5 antag | M5 ag | M5 PAM | M4 antag
CCCCCc1ccc(OCCCC[n+]2ccc(C)cc2)c(CCCCC)c1 | 11 | -24 | 22 | -17 | -31 | 48*
COCCn1c(=O)[nH]c2cc(C(=O)NC(C)C)ccc2c1=O | 0 | 20* | 1 | -5 | 24* | -7
Fc1ccc(Nc2nnc(C(F)(F)F)s2)cc1Cl | 11 | -8 | 32* | -3 | -22 | 12
Cc1ccc(SCc2[nH]nc3c2C2(CCSCC2)C(C#N)=C(N)O3)cc1 | 4 | -1 | -5 | 3 | 4 | 3
CCOc1ccccc1CN1CCCC(CNS(=O)(=O)c2ccc(OC)cc2)C1 (stereo unspecified) | 2 | -14 | 13 | -9 | -5 | 13
c1ccc(-c2csc3ncnc(NCC4COc5ccccc5O4)c23)cc1 (stereo unspecified) | 5 | -10 | 38* | -4 | -16 | 38*
CCCC1(C(=O)OCC)NC(c2cc(OC)c(OC)c(OC)c2)C2C(=O)N(CC)C(=O)C21 (stereo unspecified) | 2 | 35* | -5 | 1 | -1 | -3
OC[C@@H]1CN(Cc2ccc(-c3ccccc3)cc2)C[C@H](n2cnc3c(NCc4ccco4)ncnc32)O1 | 24 | -7 | 25 | 5 | -14 | 29*
O=c1[nH]c(C2CCN(S(=O)(=O)c3ccc4c(c3)OCCO4)CC2)nc2c1nnn2Cc1cccc(F)c1 | 1 | -23 | 9 | -4 | 1 | 79*
COc1ccc(-c2cc(-c3nc4ccccn4c3NCc3ccccc3)ccc2OC)cc1 | 26 | -16 | 48* | 0 | -38 | 84*
CCN(CC)CCNC(=O)c1ccc(NC(=O)c2cn(-c3ccc(F)cc3)nc2-c2cccc(OC)c2)cc1 | 3 | -18 | 67* | -8 | -19 | 48*
CC(C)(C)S(=O)(=O)N1C[C@H]2CC/C=C\C/C=C\2[C@@H]1CCO | 1 | 4 | 1 | 2 | -4 | -1
Nc1nc(SCc2ccc(Cl)cc2Cl)c2ncn(C3OC(CO)C(O)C3O)c2n1 (stereo unspecified) | 2 | -1 | 13 | 3 | 3 | 0
CC(C)NC(=O)N1c2ccccc2Sc2ccccc21 | -1 | -14 | 7 | -10 | -7 | 21
NS(=O)(=O)c1ccc(Nc2nc(-c3ccc(O)cc3)cs2)cc1 | 2 | -11 | 12 | 1 | -11 | 19
Fc1ccc(C[n+]2csc3ccccc32)cc1 | 6 | -7 | 43* | 46* | 3 | 28*
COc1cccc(CN(C)C(=O)c2cccc(S(=O)(=O)NCc3ccccc3)c2)c1OC | 15 | -9 | -5 | 4 | -6 | 4
COc1cc(OC)cc(-c2c(Sc3ccccc3)c3cc(-c4ccc(OC)c(F)c4)ccc3n2C)c1 | 0 | 6 | -9 | -3 | 1 | -8
Nc1cc(Cl)ccc1CN1C(=O)c2ccccc2C1=O | 2 | -2 | 6 | 1 | -6 | 1
Cc1ccc(C)c(OCCC(=O)OCC(=O)NCCNC(=O)COC(=O)CCOc2cc(C)ccc2C)c1 | 27 | -15 | 34* | 8 | -31 | 38*
CC1CCN(S(=O)(=O)c2ccc(N=NC3=C(O)CC(C)(C)CC3=O)cc2)CC1 | 1 | 6 | 2 | -3 | -3 | -11
CCN(CC)c1ncnc2c1ncn2Cc1c(Cl)cccc1Cl | 1 | 22* | -9 | -3 | 0 | -9
N#Cc1cc2ccccc2nc1SCc1ccccn1 | 52* | -13 | 17 | 18 | -17 | 6
O=C1NC[C@H](Cc2ccccc2)N(CC2CCN(CCCCc3ccccc3)CC2)C1=O | 1 | -8 | 10 | 2 | -7 | 14
CCC1(CC)NC(=O)N(CC(=O)OCC(=O)Nc2cc(C)ccc2C)C1=O | 1 | 18* | 1 | -1 | 0 | -13
SMILES | M4 ag | M4 PAM | M5 antag | M5 ag | M5 PAM | M4 antag
Cc1csc(/C(C#N)=N/O)n1 | 2 | 14 | 3 | 3 | -1 | -3
CCN(CC)S(=O)(=O)c1ccc(NC(=O)Nc2cccc(C(F)(F)F)c2)cc1 | 17 | -11 | 30* | 9 | -15 | 9
Cc1cc(-c2ccc(S(=O)(=O)N3CCN(C)CC3)s2)on1 | 1 | 6 | 35* | -8 | -13 | -2
CCN1CCN(C(=O)c2cc(COc3ccc4ncccc4c3)on2)CC1 | 12 | 0 | 5 | 8 | -13 | 8
O=C(CN(CC1CCCO1)C(=O)CNS(=O)(=O)c1ccc(Cl)cc1)NC1CCCC1 (stereo unspecified) | 0 | -4 | 17 | -2 | -3 | 0
O=C(NC(=S)N1CCCC1)c1ccc(Cl)cc1 | 1 | 6 | 12 | -3 | -7 | -11
Cc1ccc(-n2nc(C)cc2NC(=O)CC#N)cc1 | 0 | -3 | 4 | -1 | 3 | 2
NC(=O)c1ccc(NC(=O)C2CC2)cc1 | 3 | 22* | -9 | 1 | 6 | -7
Cc1ccccc1CSc1nc2c(c(=O)[nH]1)CCC2 | -2 | 37* | -3 | 3 | -4 | -8
Cc1ccc(NC(=O)CS(=O)(=O)c2cn(CC(=O)N3CCOCC3)c3ccccc23)cc1 | 2 | 25 | -9 | -3 | 3 | 36*
Cc1ccc(S(=O)(=O)N/N=C/c2ccc(OC3CSC3)cc2)cc1 | 42* | 4 | 15 | 38* | -1 | 20
Cc1ccc(Nc2ncnc(N)n2)cc1 | 0 | -4 | 12 | -1 | -4 | -7
CC(C)c1ccc(/C=C/C(=O)NC(=S)NN2CCOCC2)cc1 | 6 | 2 | 5 | -3 | -3 | -23
O=C(C1CC1)N1CCC(c2nc(-c3ccc(S(=O)(=O)N4CCCC4)cc3)no2)CC1 | 3 | 16 | 66* | -7 | -16 | -3
COc1ccc(-n2ncc3c(N4CCC(C)CC4)ncnc32)cc1 | 0 | 4 | 4 | 2 | -6 | -7
CC(C)c1ccc(-c2nc(N3CCCC3)nc3n[nH]c(N)c23)cc1 | 1 | 12 | -2 | 3 | 54* | -5
